Data set [1] has as its system Mus musculus. The experiment in a line: Protective index is defined as ND50 (i.p.) divided by MES ED50(i.p.). In kind it is functional. The method in brief: (§1)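 Ratio of ND50 from the wire traction test to MES ED50, both measured by the same route (ip or oral) in the same animals. Quantal dose-response data for each were evaluated by Litchfield-Wilcoxon.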
Data set [2] deals with Mus musculus. The experiment in a line: Anticonvulsant activity in mouse maximal electroshock assay following i.p. administration. In kind it is functional. As to conditions: ip. The method in brief: (§2)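 Male Hilltop ICR-derived mice (19-30 g), groups of 8-10, dosed ip with compound or aqueous vehicle. After 15 min pretreatment, a transcorneal 60-Hz, 50 mA shock was given for 0.2 s. Just before the shock, each mouse was tested on a horizontal wire (10 s). Quantal data were analysed by Litchfield-Wilcoxon to give ED50 with 95% confidence limits.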

The nature of data set [3]: (§3) Lethal dose was measured in mice after ip administration. The format is toxicity, organism-based. The note with it: mouse, in vivo. The method in brief: (§4)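 Male Simonsen ICR-derived mice (16-24 g), groups of three, given compound ip in increasing doses within a behavioral screen. Deaths counted on day 5, and LD50 estimated from 5-day survival. Quantal data analysed by the Litchfield-Wilcoxon method.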

For data set [4], the system named is Mus musculus. The experiment in a line: Dose causing a neurological deficit in 50% of mice after ip administration. The format is functional. Summed up: (§5)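 Traction test in male Hilltop ICR-derived mice (19-30 g, groups of 8-10) just before electroshock, 15 min after ip or 30 min after oral dosing. Mice placed on a 16-gauge, 65-cm copper wire 40 cm above the table; deficit scored as failure to stay on for 10 s. ND50 with 95% limits by Litchfield-Wilcoxon.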

The subject of data set [5] is Mus musculus. Put plainly: Dose of compound causing a neurological deficit in 50% of mice after po administration; 82-1100. In kind it is functional. The method in brief:
as §5

The subject of data set [6] is Rattus norvegicus. The experiment in a line: Dose of compound causing a neurological deficit in 50% of rat after po administration. The format is functional. Summed up: (§6)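 Rats (Simonsen Sprague-Dawley-derived, 80-110 g, groups of 8-10) placed on a suspended 16-gauge, 65-cm copper wire just before electroshock. Deficit scored as inability to remain for 8 s. Pretreatment was 15 min ip or 30 min oral. Quantal data analysed by Litchfield-Wilcoxon to give ND50 with 95% limits.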

For data set [7], the system named is Mus musculus. Put plainly: Dose of compound causing a neurological deficit in 50% of mice after ip administration; 21-52. In kind it is functional. Summed up: as §5
Data set [8] concerns Mus musculus. The data set is described as §3. In kind it is functional. The method in brief: as §4
Data set [9] has as its system Rattus norvegicus. The experiment in a line: Compound was evaluated for anticonvulsant activity by maximal electroshock assay(MES) in rat after ip administration; 1.5-6.7. In kind it is functional. In general terms: The maximal electroshock test induces tonic seizures with an electrical stimulus.
Data set [10] has as its system Rattus norvegicus. The experiment in a line: Compound was evaluated for anticonvulsant activity by maximal electroshock assay(MES) in rat after po administration; 4.5-19. In kind it is functional. Summed up: (§7)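 Male Simonsen Sprague-Dawley-derived rats, 80-110 g, groups of 8-10, dosed with compound or aqueous vehicle; pretreatment 15 min after ip or 30 min after oral dosing. Transcorneal electroshock, 150 mA, 60 Hz, 0.2 s, given after the wire test. ED50 with 95% confidence limits from quantal data by Litchfield-Wilcoxon.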

In data set [11] the test system is Rattus norvegicus. The experiment in a line: Dose of compound causing a neurological deficit in 50% of rat after ip administration; 29-57. In kind it is functional. The method in brief:
as §6

Data set [12] deals with Mus musculus. The experiment in a line: Compound was evaluated for anticonvulsant activity by maximal electroshock assay(MES) in mice after po administration; 13-23. The format is functional. The method in brief:
(§8)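 Male Hilltop ICR-derived mice (19-30 g), groups of 8-10, given compound or aqueous vehicle orally. The transcorneal 60-Hz shock (50 mA, 0.2 s) followed a 30 min pretreatment and a wire-hang neurological check (10 s). ED50 and 95% confidence limits were obtained from quantal data by the Litchfield-Wilcoxon method.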

Data set [13] relates to Rattus norvegicus. The experiment in a line: Compound was evaluated for anticonvulsant activity by maximal electroshock assay(MES) in rat after ip administration. The format is functional.
The subject of data set [14] is Rattus norvegicus. Put plainly: Dose of compound causing a neurological deficit in 50% of rat after ip administration. The format is functional. The method in brief: as §6
Data set [15] has as its system Mus musculus. Put plainly: Protective index defined as ND50 (p.o.) divided by MES ED50(op). The format is functional. Summed up: as §1
In data set [16] the test system is Mus musculus. Put plainly: Dose causing a neurological deficit in 50% of mice following p.o. administration. In kind it is functional. The method in brief:
as §5

Data set [17] has as its system Mus musculus. Put plainly: Compound was evaluated for anticonvulsant activity by maximal electroshock assay(MES) in mice after po administration. The format is functional. Summed up: as §8
Data set [18] concerns Mus musculus. Put plainly: Compound was evaluated for anticonvulsant activity by maximal electroshock assay(MES) in mice after ip administration; 22-80. The format is functional. Summed up:
as §2

The subject of data set [19] is Mus musculus. Put plainly: Compound was evaluated for anticonvulsant activity by maximal electroshock assay(MES) in mice after ip administration; 8-13. The format is functional. Summed up:
as §2

Data set [20] concerns Rattus norvegicus. Put plainly: Compound was evaluated for anticonvulsant activity by maximal electroshock assay(MES) in rat after po administration; 15-36. The format is functional. The method in brief:
as §7

The test system of data set [21] is Rattus norvegicus. The experiment in a line: Compound was evaluated for anticonvulsant activity by maximal electroshock assay(MES) in rat after ip administration; 3.8-8.4. In kind it is functional.
For data set [22], the system named is Mus musculus. The experiment in a line: Dose of compound causing a neurological deficit in 50% of mice after po administration. The format is functional. The method in brief:
as §5

The subject of data set [23] is Mus musculus. Put plainly: Compound was evaluated for anticonvulsant activity by maximal electroshock assay(MES) in mice after po administration; 15-26. The format is functional. The method in brief: as §8
Data set [24] has as its system Mus musculus. The experiment in a line: Dose of compound causing a neurological deficit in 50% of mice after ip administration; 41-246. The format is functional. The method in brief: as §5

Where “and” joins values, the source holds several entries; their conditions need not be identical. Identical values can stand only once. A value given as a limit tells only on which side of the number the result lay.

A word on the ED50: it is the dose that gives a 50% effect, or the effect in half of the subjects. Higher therefore signals weaker potency. In general, LD50 refers to the dose expected to kill half of the subjects tested. Lower therefore signals greater toxicity.

`Cl.c1ccc2cc(C3(Cn4ccnc4)SCCCS3)ccc2c1` yielded a PI in the data set with Mus musculus [1] of 1.4. Further, the ED50 in the data set with Mus musculus [2] is 65 mg/kg. For the same compound, the LD50 in data set [3] was greater than 100 mg/kg.

In the data set on Mus musculus [4], `CSC(Cn1ccnc1)c1ccc2ccccc2c1.Cl` (stereo unspecified) showed an ND50 of 76 mg/kg. Further, the PI in the data set on Mus musculus [1] was 2.1. For the same compound, in the data set on Mus musculus [2], it took a dose of 37 mg/kg to reach the 50% effect level (ED50).

Turning to `Cl.c1ccc(CSC(Cn2ccnc2)(SCc2ccccc2)c2ccc3ccccc3c2)cc1`, the ND50 with Mus musculus [4] is greater than 100 mg/kg. The ED50 in the data set with Mus musculus [2] is greater than 100 mg/kg.

As for `Cc1cc2cccc(C(=O)Cn3ccnc3)c2cc1C.Cl`, the ND50 in the data set with Mus musculus [4] was greater than 300 mg/kg. This compound showed a PI with Mus musculus [1] greater than 3.8. Besides, it took a dose of 80 mg/kg to reach the 50% effect level with Mus musculus [2] (ED50).

As for `Cl.c1ccc2cc(C3(Cn4ccnc4)OCCO3)ccc2c1`, the ND50 in the data set on Mus musculus [5] was 173 mg/kg; with Rattus norvegicus [6] it was greater than 300 mg/kg; with Mus musculus [7], 31 mg/kg; with Rattus norvegicus [11], 41 mg/kg. This compound also showed an LD50 in the data set with Mus musculus [8] greater than 100 mg/kg. In addition, the ED50 in the data set on Rattus norvegicus [9] was found to be 4.5 mg/kg; in the data set with Rattus norvegicus [10], 10 mg/kg; in the data set with Mus musculus [12], 18 mg/kg.

Turning to `CCCSC(Cn1ccnc1)(SCCC)c1ccc2ccccc2c1.Cl`, in the data set with Mus musculus [4], the ND50 is greater than 100 mg/kg. Further, the ED50 with Mus musculus [2] was greater than 100 mg/kg. The LD50 in [3] was greater than 100 mg/kg.

`O=C(Cn1ccnc1)c1cccc2ccccc12` came in with an LD50 in data set [3] greater than 100 mg/kg.

For `Cl.c1ccc2cc(Cn3ccnc3)ccc2c1`, the ND50 in the data set with Mus musculus [4] and in the data set on Rattus norvegicus [14] was 32 mg/kg in each case. Also, the ED50 in the data set on Rattus norvegicus [13] is 6.2 mg/kg; with Mus musculus [2], 25 mg/kg.

As to `CCC1(c2ccccc2)C(=O)NC(=O)NC1=O` [PHENOBARBITAL], the PI in the data set on Mus musculus [15] is reported as 1.9; in the data set on Mus musculus [1], 2. In addition, the figures for the ND50 in the data set with Mus musculus [4] and in the data set with Mus musculus [16] were 30 mg/kg and 36 mg/kg, respectively. The ED50 in the data set on Mus musculus [2] turned out to be 15 mg/kg; in the data set with Mus musculus [17], 19 mg/kg. Besides, the LD50 in data set [3] was greater than 100 mg/kg.

With `Cl.c1ccc2cc(C3(CCn4ccnc4)SCCS3)ccc2c1`, the ND50 in the data set on Mus musculus [4] came out at 33 mg/kg. In the data set with Mus musculus [1], the PI is 2.2. In addition, the ED50 in the data set with Mus musculus [2] came out at 15 mg/kg.

In the data set on Mus musculus [18], `Cl.O=C(Cn1ccnc1)c1ccc2cc(Br)ccc2c1` gave an ED50 of 41 mg/kg.

In the case of `CC(C)SC(Cn1ccnc1)(SC(C)C)c1ccc2ccccc2c1.Cl`, the ND50 in the data set on Mus musculus [4] is greater than 100 mg/kg. Moreover, the PI in the data set with Mus musculus [1] is listed as greater than 1.2. In addition, it took a dose of 86 mg/kg to reach the 50% effect level in the data set with Mus musculus [2] (ED50).

On to `Cl.O=C(CCn1ccnc1)c1ccc2ccccc2c1`, for which the PI in the data set on Mus musculus [15] was >5 and >4; with Mus musculus [1], 6 and >10. Further, the ED50 in the data set with Mus musculus [19] was determined as 10 mg/kg; in the data set on Rattus norvegicus [20], 25 mg/kg; in the data set on Rattus norvegicus [21], 5.9 mg/kg; with Mus musculus [23], 20 mg/kg. The ND50 with Rattus norvegicus [6] is greater than 100 mg/kg; with Mus musculus [22] it was greater than 100 mg/kg; with Rattus norvegicus [14], greater than 60 mg/kg; with Mus musculus [24] it was 60 mg/kg.

The values are drawn from ChEMBL document CHEMBL1121883, “1-(Naphthylalkyl)-1H-imidazole derivatives, a new class of anticonvulsant agents” (J Med Chem, 1981).
